ChEMBL document CHEMBL1275468, “Plasmid-mediated qnrB2 and carbapenemase gene bla(KPC-2) carried on the same plasmid in carbapenem-resistant ciprofloxacin-susceptible Enterobacter cloacae isolates” (2008)

Tests used:
Format in all cases: functional
Escherichia coli [1] = test: Antimicrobial activity against Escherichia coli T-625 harboring expressing qnrB2 and beta-lactamase KPC-2 and SHV-12 gene by Etest in presence of beta-lactamase inhibitor Tazobactam
Escherichia coli [2] = test: Antimicrobial activity against Escherichia coli T-622 harboring expressing qnrB2 and beta-lactamase KPC-2 and SHV-12 gene by Etest
Procedure, shortened: (§1)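 MIC read by Etest. Strains are E. coli GeneHogs (recA1) transformants. Plasmid DNA from clinical E. cloacae isolates was introduced by electroporation. Transformants were selected on LB agar with 100 μg/ml ampicillin, then PCR-screened for blaKPC, blaSHV and qnr genes.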

Enterobacter cloacae [3] = test: Antimicrobial activity against Enterobacter cloacae isolate 656 containing PFGE genetic clone A expressing beta-lactamase KPC-2 and SHV-12 gene by Etest
Enterobacter cloacae [4] = test: Antimicrobial activity against Enterobacter cloacae isolate 658 containing PFGE genetic clone B expressing qnrB2 and beta-lactamase KPC-2 and SHV-12 gene by Etest in presence of beta-lactamase inhibitor Tazobactam
Procedure, shortened: (§2)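 Clinical carbapenem-resistant, blaKPC-2-carrying E. cloacae isolates; MIC read by Etest. Clonal relatedness typed by PFGE after SpeI (20 U) digestion of genomic DNA on a CHEF-DR III system. qnr genes, and aac(6′)-Ib-cr by PCR with BtsCI digestion, detected from cell-lysate templates.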

Enterobacter cloacae [5] = test: Antimicrobial activity against Enterobacter cloacae isolate 140 containing PFGE genetic clone A expressing beta-lactamase KPC-2 and SHV-12 gene by Etest
Enterobacter cloacae [6] = test: Antimicrobial activity against Enterobacter cloacae isolate 293 containing PFGE genetic clone A expressing qnrB2 and beta-lactamase KPC-2 and SHV-12 gene by Etest
Enterobacter cloacae [7] = test: Antimicrobial activity against Enterobacter cloacae isolate 622 containing PFGE genetic clone A expressing qnrB2 and beta-lactamase KPC-2 and SHV-12 gene by Etest in presence of beta-lactamase inhibitor Tazobactam; procedure, shortened: as §2
Enterobacter cloacae [8] = test: Antimicrobial activity against Enterobacter cloacae isolate 4469 containing PFGE genetic clone C expressing qnrB2 and beta-lactamase KPC-2 and SHV-12 gene by Etest
Enterobacter cloacae [9] = test: Antimicrobial activity against Enterobacter cloacae isolate 649 containing PFGE genetic clone B expressing qnrB2 and beta-lactamase KPC-2 and SHV-12 gene by Etest in presence of beta-lactamase inhibitor Tazobactam; procedure, shortened: as §2
Enterobacter cloacae [10] = test: Antimicrobial activity against Enterobacter cloacae isolate 649 containing PFGE genetic clone B expressing qnrB2 and beta-lactamase KPC-2 and SHV-12 gene by Etest
Escherichia coli [11] = test: Antimicrobial activity against Escherichia coli T-625 harboring expressing qnrB2 and beta-lactamase KPC-2 and SHV-12 gene by Etest; procedure, shortened: as §1
Enterobacter cloacae [12] = test: Antimicrobial activity against Enterobacter cloacae isolate 781 containing PFGE genetic clone B expressing qnrB2 and beta-lactamase KPC-2 and SHV-12 gene by Etest in presence of beta-lactamase inhibitor Tazobactam; procedure, shortened: as §2
Enterobacter cloacae [13] = test: Antimicrobial activity against Enterobacter cloacae isolate 18 containing PFGE genetic clone A expressing qnrB2 and beta-lactamase KPC-2 and SHV-12 gene by Etest
Enterobacter cloacae [14] = test: Antimicrobial activity against Enterobacter cloacae isolate 533 containing PFGE genetic clone A expressing qnrB2 and beta-lactamase KPC-2 and SHV-12 gene by Etest
Enterobacter cloacae [15] = test: Antimicrobial activity against Enterobacter cloacae isolate 837 containing PFGE genetic clone B expressing qnrB2 and beta-lactamase KPC-2 and SHV-12 gene by Etest
Enterobacter cloacae [16] = test: Antimicrobial activity against Enterobacter cloacae isolate 293 containing PFGE genetic clone A expressing qnrB2 and beta-lactamase KPC-2 and SHV-12 gene by Etest in presence of beta-lactamase inhibitor Tazobactam; procedure, shortened: as §2
Enterobacter cloacae [17] = test: Antimicrobial activity against Enterobacter cloacae isolate 625 containing PFGE genetic clone A expressing qnrB2 and beta-lactamase KPC-2 and SHV-12 gene by Etest in presence of beta-lactamase inhibitor Tazobactam; procedure, shortened: as §2
Enterobacter cloacae [18] = test: Antimicrobial activity against Enterobacter cloacae isolate 658 containing PFGE genetic clone B expressing qnrB2 and beta-lactamase KPC-2 and SHV-12 gene by Etest
Enterobacter cloacae [19] = test: Antimicrobial activity against Enterobacter cloacae isolate 18 containing PFGE genetic clone A expressing qnrB2 and beta-lactamase KPC-2 and SHV-12 gene by Etest in presence of beta-lactamase inhibitor Tazobactam; procedure, shortened: as §2
Escherichia coli [20] = test: Antimicrobial activity against Escherichia coli T-781 harboring expressing qnrB2 and beta-lactamase KPC-2 and SHV-12 gene by Etest; procedure, shortened: as §1
Enterobacter cloacae [21] = test: Antimicrobial activity against Enterobacter cloacae isolate 622 containing PFGE genetic clone A expressing qnrB2 and beta-lactamase KPC-2 and SHV-12 gene by Etest
Escherichia coli [22] = test: Antimicrobial activity against Escherichia coli GeneHogs by Etest in presence of beta-lactamase inhibitor Tazobactam
Procedure, shortened: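 Recipient is E. coli GeneHogs (recA1), electroporated with plasmid DNA from clinical isolates. Transformants were selected on LB agar with 100 μg/ml ampicillin and PCR-screened for blaKPC, blaSHV and qnr genes. MIC read by Etest.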

Enterobacter cloacae [23] = test: Antimicrobial activity against Enterobacter cloacae isolate 185 containing PFGE genetic clone A expressing qnrB2 aac(6')-Ib-cr and beta-lactamase KPC-2 and SHV-12 gene by Etest
Enterobacter cloacae [24] = test: Antimicrobial activity against Enterobacter cloacae isolate 533 containing PFGE genetic clone A expressing qnrB2 and beta-lactamase KPC-2 and SHV-12 gene by Etest in presence of beta-lactamase inhibitor Tazobactam; procedure, shortened: as §2
Enterobacter cloacae [25] = test: Antimicrobial activity against Enterobacter cloacae isolate 151 containing PFGE genetic clone A expressing qnrB2 and beta-lactamase KPC-2 gene by Etest
Escherichia coli [26] = test: Antimicrobial activity against Escherichia coli GeneHogs by Etest
Procedure, shortened: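 MIC read by Etest on the plasmid-free electroporation recipient, E. coli GeneHogs (recA1 mutant).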

Escherichia coli [27] = test: Antimicrobial activity against Escherichia coli T-622 harboring expressing qnrB2 and beta-lactamase KPC-2 and SHV-12 gene by Etest in presence of beta-lactamase inhibitor Tazobactam
Enterobacter cloacae [28] = test: Antimicrobial activity against Enterobacter cloacae isolate 625 containing PFGE genetic clone A expressing qnrB2 and beta-lactamase KPC-2 and SHV-12 gene by Etest
Enterobacter cloacae [29] = test: Antimicrobial activity against Enterobacter cloacae isolate 1 containing PFGE genetic clone A expressing qnrB2 and beta-lactamase KPC-2 and SHV-12 gene by Etest in presence of beta-lactamase inhibitor Tazobactam; procedure, shortened: as §2
Enterobacter cloacae [30] = test: Antimicrobial activity against Enterobacter cloacae isolate 781 containing PFGE genetic clone B expressing qnrB2 and beta-lactamase KPC-2 and SHV-12 gene by Etest
Escherichia coli [31] = test: Antimicrobial activity against Escherichia coli T-781 harboring expressing qnrB2 and beta-lactamase KPC-2 and SHV-12 gene by Etest in presence of beta-lactamase inhibitor Tazobactam
Enterobacter cloacae [32] = test: Antimicrobial activity against Enterobacter cloacae isolate 185 containing PFGE genetic clone A expressing qnrB2 aac(6')-Ib-cr and beta-lactamase KPC-2 and SHV-12 gene by Etest in presence of beta-lactamase inhibitor Tazobactam; procedure, shortened: as §2
Enterobacter cloacae [33] = test: Antimicrobial activity against Enterobacter cloacae isolate 656 containing PFGE genetic clone A expressing beta-lactamase KPC-2 and SHV-12 gene by Etest in presence of beta-lactamase inhibitor Tazobactam; procedure, shortened: as §2
Enterobacter cloacae [34] = test: Antimicrobial activity against Enterobacter cloacae isolate 837 containing PFGE genetic clone B expressing qnrB2 and beta-lactamase KPC-2 and SHV-12 gene by Etest in presence of beta-lactamase inhibitor Tazobactam; procedure, shortened: as §2
Enterobacter cloacae [35] = test: Antimicrobial activity against Enterobacter cloacae isolate 1 containing PFGE genetic clone A expressing qnrB2 and beta-lactamase KPC-2 and SHV-12 gene by Etest
Enterobacter cloacae [36] = test: Antimicrobial activity against Enterobacter cloacae isolate 140 containing PFGE genetic clone A expressing beta-lactamase KPC-2 and SHV-12 gene by Etest in presence of beta-lactamase inhibitor Tazobactam; procedure, shortened: as §2
Enterobacter cloacae [37] = test: Antimicrobial activity against Enterobacter cloacae isolate 151 containing PFGE genetic clone A expressing qnrB2 and beta-lactamase KPC-2 gene by Etest in presence of beta-lactamase inhibitor Tazobactam; procedure, shortened: as §2
Enterobacter cloacae [38] = test: Antimicrobial activity against Enterobacter cloacae isolate 4469 containing PFGE genetic clone C expressing qnrB2 and beta-lactamase KPC-2 and SHV-12 gene by Etest in presence of beta-lactamase inhibitor Tazobactam

Measured: MIC

CCN1CCN(C(=O)N[C@@H](C(=O)N[C@@H]2C(=O)N3[C@@H]2SC(C)(C)[C@@H]3C(=O)O)c2ccccc2)C(=O)C1=O [PIPERACILLIN]
64 µg/mL: Escherichia coli [27] | Escherichia coli [31] | Enterobacter cloacae [38]
≤ 4 µg/mL: Escherichia coli [22] | Escherichia coli [26]
≥ 128 µg/mL: all other assays above
